Data set [1] in a line: Cytotoxicity against HEL cells infected with Cytomegalovirus assessed as alteration in cell morphology by microscopic method. It counts as cell-based. The conditions noted are these: human, HEL cells infected with Cytomegalovirus. In outline:
(§1)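 In the HEL cultures used for the antiviral assays, cell morphology was examined microscopically across varying compound concentrations. MCC is the minimum concentration causing a microscopically detectable alteration of cell morphology.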

For data set [2], the system named is CCRF-CEM. The data set can be described thus: Anti-proliferative activity against human CEM cells measured after 72 hrs by coulter counter method. Format: ADME, cell-based. The conditions noted are these: Homo sapiens, CCRF-CEM, 72 h. In outline: (§2)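 Cells at 300,000–500,000 cells/mL, combined 1:1 by volume with compound dilutions, incubated at 37 °C: L1210 for two days, CEM for three days, HeLa for four days. Cells counted by Coulter counter.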

In data set [3] the test system is HMEC-1. The data set can be described thus: Anti-proliferative activity against HMEC1 cells by coulter counter method. It counts as ADME, cell-based, Homo sapiens. The conditions noted are these: Homo sapiens, HMEC-1. In outline:
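HMEC-1 cells at 300,000–500,000 cells/mL, mixed 1:1 by volume with serial dilutions of test compound, incubated at 37 °C. Cell number counted by Coulter counter.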

Data set [4] concerns Human alphaherpesvirus 3. The data set can be described thus: Antiviral activity against thymidine kinase expressing Varicella-Zoster virus OKA infected in HEL cells assessed as reduction in virus plaque formation. Format: functional, cell-based, strain Oka vaccine. The following applies: Human alphaherpesvirus 3, strain Oka vaccine, HEL. In outline: (§3)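 Confluent HEL fibroblast cultures were infected with VZV at an input of 100 PFU and incubated with varying compound concentrations. Plaques were counted once plaque formation was complete in untreated infected controls.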

Data set [5] has as its system HeLa. Kind of data set: Anti-proliferative activity against human HeLa cells measured after 4 days by coulter counter method. Format: ADME, cell-based. The following applies: Homo sapiens, HeLa, 96 h. The method in brief: as §2
Data set [6] is described as follows: Cytotoxicity against HEL cells infected with Varicella-Zoster virus assessed as alteration in cell morphology by microscopic method. It counts as cell-based. The following applies: human, HEL cells infected with Varicella-Zoster virus. The method in brief:
as §1

The test system of data set [7] is Human alphaherpesvirus 3. The data set can be described thus: Antiviral activity against thymidine kinase deficient Varicella-Zoster virus 07-1 infected in HEL cells assessed as reduction in virus plaque formation. It counts as functional, cell-based. The conditions noted are these: Human alphaherpesvirus 3, 07-1, HEL. In outline:
as §3

The subject of data set [8] is Cytomegalovirus. The data set can be described thus: Antiviral activity against Cytomegalovirus Davis infected in HEL cells assessed as reduction in virus plaque formation. It counts as functional, cell-based. The following applies: Human betaherpesvirus 5, Davis, HEL. The method in brief: (§4)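 Confluent HEL fibroblast cultures infected with 100 PFU of HCMV and kept with varying compound concentrations. Plaques scored once plaque formation was complete in untreated infected controls.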

Data set [9] deals with Cytomegalovirus. The data set can be described thus: Antiviral activity against Cytomegalovirus AD169 infected in HEL cells assessed as reduction in virus plaque formation. It counts as functional, cell-based. The conditions noted are these: Human betaherpesvirus 5, AD169, HEL. The method in brief:
as §4

Data set [10] deals with L1210. The data set can be described thus: Anti-proliferative activity against mouse L1210 cells measured after 48 hrs by coulter counter method. It counts as ADME, cell-based. The following applies: Mus musculus, L1210, 48 h. The method in brief: as §2
In data set [11] the test system is HEL. The data set can be described thus: Cytotoxicity against HEL cells infected with Varicella-Zoster virus assessed as growth inhibition. It counts as cell-based. The following applies: human, hel.

Some results are limits rather than exact numbers.

The IC50 is the concentration at which inhibition is half-maximal. Read a low IC50 as higher potency. The EC50 is the concentration giving half of the maximal effect. On to `CCOP(=O)(OCC)C1CC(Cn2c(=O)n(Cc3ccccc3)c(=O)c3ccccc32)ON1C` (mixture of isomers), for which the MCC was 100 µM in data set [1] and above 100 µM in data set [6]. Besides, the IC50 in data set [2] amounted to 104 µM; in [3] it was 222 µM; in data set [5], 95 µM; in [10], 146 µM. The concentration giving a half-maximal response (EC50) in data set [4], in [7], in data set [8] and in [9] was above 100 µM in each case.

As usually defined, the CC50 is the concentration giving 50% cytotoxicity. For `CCOP(=O)(OCC)C1CC(Cn2c(=O)n(C(=O)c3ccc(F)cc3)c(=O)c3ccccc32)ON1Cc1ccccc1` (mixture of isomers), the MCC was 20 µM in [1] and 100 µM in [6]. Further, the half-inhibitory concentration (IC50) in [2] was 132 µM; in [5] it was above 250 µM; in [10], 105 µM. The EC50 is 7.4 µM in [4], 7.6 µM in data set [7], above 20 µM in data set [8] and above 20 µM in data set [9]. For the same compound, the CC50 in data set [11] was determined as 12.3 µM.

Regarding `CCOP(=O)(OCC)C1CC(Cn2c(=O)n(Cc3ccc(F)cc3)c(=O)c3ccccc32)ON1C` (mixture of isomers), the MCC in [1] and in data set [6] was 100 µM each time. Also, the half-inhibitory concentration (IC50) in data set [2] is 173 µM; in data set [3], at least 250 µM; in data set [5], 158 µM; in data set [10], at least 250 µM. Moreover, the EC50 in [4] is 35.5 µM; in [7] it was 25.2 µM; in data set [8], above 20 µM; in data set [9], above 20 µM.

Turning to `CCOP(=O)(OCC)C1CC(Cn2c(=O)n(C(=O)c3ccccc3F)c(=O)c3ccccc32)ON1C` (mixture of isomers), the figures for the MCC in data set [1] and in data set [6] were 100 µM and above 100 µM, respectively. Moreover, the IC50 in [3], in data set [5] and in data set [10] was above 250 µM throughout. In addition, the EC50 is 29 µM in [4], 25.6 µM in [7], 63.1 µM in [8] and above 100 µM in data set [9].

As to `CCOP(=O)(OCC)C1CC(Cn2c(=O)n(C(=O)c3cccc(F)c3)c(=O)c3ccccc32)ON1C` (mixture of isomers), the values for the MCC in data set [1] and in data set [6] were 100 µM and above 100 µM, respectively. Moreover, the EC50 is 7.8 µM in data set [4], 21.4 µM in data set [7], above 100 µM in [8] and above 100 µM in data set [9]. Besides, the IC50 in data set [5] and in data set [10] was above 250 µM in each case. Further, the CC50 in [11] was 30 µM.

Take `CCOP(=O)(OCC)C1CC(Cn2c(=O)n(C(=O)c3cccc(F)c3)c(=O)c3ccccc32)ON1Cc1ccccc1` (mixture of isomers): the MCC in data set [1] and in [6] was 100 µM throughout. For the same compound, the IC50 was 166 µM in data set [2], above 250 µM in data set [3] and 185 µM in data set [10]. Also, the concentration for a half-maximal effect (EC50) in data set [4] is 6 µM; in data set [7] it was 8.5 µM; in data set [8], above 20 µM; in data set [9], above 20 µM. Moreover, the CC50 in data set [11] came to 19.3 µM.

Take `CCOP(=O)(OCC)[C@@H]1C[C@@H](Cn2c(=O)n(Cc3ccccc3F)c(=O)c3ccccc32)ON1Cc1ccccc1` (relative stereo): the MCC in data set [1] and in data set [6] was 20 µM in each case. The IC50 in data set [2] was found to be 98 µM; in data set [3], 145 µM; in [5], 79 µM; in data set [10] it was 68 µM. In addition, the EC50 is 4 µM in data set [4], above 20 µM in [7], above 4 µM in data set [8] and above 20 µM in data set [9].

Take `CCOP(=O)(OCC)[C@H]1C[C@@H](Cn2c(=O)n(C(=O)c3ccccc3)c(=O)c3ccccc32)ON1Cc1ccccc1` (relative stereo): the MCC in [1] and in data set [6] was 100 µM throughout. Moreover, the IC50 was above 250 µM in [3] and 155 µM in [10]. Also, the EC50 in [4] was 8.5 µM; in data set [7], 10.8 µM; in [8] it was above 20 µM; in data set [9], above 20 µM. In data set [11], the CC50 worked out at 16.3 µM.

In the case of `CCOP(=O)(OCC)[C@@H]1C[C@@H](Cn2c(=O)n(Cc3ccccc3F)c(=O)c3ccccc32)ON1C` (relative stereo), the results for the MCC in [1] and in data set [6] were 20 µM and 100 µM, respectively. Moreover, the half-inhibitory concentration (IC50) was 99 µM in [2], 189 µM in [3], 74 µM in data set [5] and 196 µM in data set [10]. Also, the EC50 is above 20 µM in data set [4], above 20 µM in data set [7], 100 µM in data set [8] and above 100 µM in [9].

`CCOP(=O)(OCC)[C@H]1C[C@@H](Cn2c(=O)n(Cc3ccccc3F)c(=O)c3ccccc32)ON1C` (relative stereo): the MCC in data set [1] is 100 µM; in data set [6] it was above 100 µM. The IC50 was 181 µM in data set [2], at least 250 µM in data set [3], 128 µM in data set [5] and 203 µM in [10]. The EC50 in [4] was 58.5 µM; in data set [7] it was above 100 µM; in data set [8], 100 µM; in data set [9] it was above 100 µM.

With `CCOP(=O)(OCC)[C@@H]1C[C@@H](Cn2c(=O)n(C(=O)c3ccc(F)cc3)c(=O)c3ccccc32)ON1Cc1ccccc1` (relative stereo), the figures for the MCC in data set [1] and in data set [6] were 20 µM and 100 µM, respectively. Besides, the IC50 in [2] was 170 µM; in data set [3], at least 250 µM; in data set [10], 123 µM. Besides, the EC50 was 7.5 µM in data set [4], 8.3 µM in data set [7], above 20 µM in data set [8] and above 20 µM in data set [9]. Moreover, the CC50 in data set [11] was 12.7 µM.

`CCOP(=O)(OCC)[C@@H]1C[C@@H](Cn2c(=O)n(Cc3cccc(F)c3)c(=O)c3ccccc32)ON1C` (relative stereo): the MCC in data set [1] and in data set [6] was above 100 µM each time. In addition, the IC50 in data set [2] stood at 100 µM; in data set [3] it was 152 µM; in [5] it was 88 µM; in data set [10], 132 µM. Besides, the EC50 in data set [4] is 55.7 µM; in data set [7] it was above 100 µM; in [8], 63.1 µM; in data set [9], 76.5 µM.

In the case of `CCOP(=O)(OCC)[C@@H]1C[C@@H](Cn2c(=O)n(Cc3ccc(F)cc3)c(=O)c3ccccc32)ON1C` (relative stereo), the figures for the MCC in data set [1] and in data set [6] were 100 µM and 10 µM, respectively. Further, the IC50 was 93 µM in data set [2], 158 µM in data set [3], 82 µM in data set [5] and 126 µM in [10]. Moreover, the EC50 in data set [4] was 66.9 µM; in [7] it was above 20 µM; in data set [8] it was 100 µM; in data set [9] it was above 100 µM.

On to `CCOP(=O)(OCC)[C@H]1C[C@@H](Cn2c(=O)n(C(=O)c3ccc(F)cc3)c(=O)c3ccccc32)ON1C` (relative stereo), for which the MCC was 100 µM in data set [1] and above 100 µM in [6]. The IC50 in data set [2], in [3] and in [5] was above 250 µM each time. In addition, the EC50 in data set [4] was 26.2 µM; in data set [7] it was 24.5 µM; in data set [8], above 20 µM; in data set [9] it was above 20 µM.

For the compound `CCOP(=O)(OCC)[C@@H]1C[C@@H](Cn2c(=O)n(C(=O)c3ccccc3F)c(=O)c3ccccc32)ON1C` (relative stereo), the MCC in [1] is 100 µM; in [6], above 100 µM. Besides, in [2], the 50% inhibitory concentration (IC50) was above 250 µM. Besides, the EC50 in [4] was 36.6 µM; in data set [7], 34.2 µM; in data set [8], 66.9 µM; in [9] it was above 20 µM.

Regarding `CCOP(=O)(OCC)[C@@H]1C[C@@H](Cn2c(=O)n(C(=O)c3cccc(F)c3)c(=O)c3ccccc32)ON1C` (relative stereo), the values for the MCC in [1] and in data set [6] were 100 µM and above 100 µM, respectively. Further, the IC50 is above 250 µM in data set [2], above 250 µM in [3] and 228 µM in [10]. Further, the concentration giving a half-maximal response (EC50) in data set [4] is 16.7 µM; in data set [7] it was 15 µM; in [8] it was above 20 µM; in data set [9], above 20 µM. In addition, the CC50 in data set [11] was 16.5 µM.

Consider `CCOP(=O)(OCC)[C@@H]1C[C@@H](Cn2c(=O)n(Cc3ccccc3)c(=O)c3ccccc32)ON1C` (relative stereo), for which the MCC in data set [1] and in data set [6] was 100 µM in each case. For the same compound, the IC50 was 124 µM in data set [2], 235 µM in data set [3], 119 µM in data set [5] and 141 µM in [10]. Moreover, the EC50 is above 20 µM in data set [4], above 20 µM in data set [7], above 100 µM in data set [8] and above 100 µM in [9].

For `O=c1[nH]cc(F)c(=O)[nH]1` [FLUOROURACIL], in [10], 0.33 µM corresponded to half-maximal inhibition (IC50).

The values are drawn from ChEMBL document CHEMBL3994569, “Synthesis, anti-varicella-zoster virus and anti-cytomegalovirus activity of quinazoline-2,4-diones containing isoxazolidine and phosphonate substructures” (Eur J Med Chem, 2017).
